Experimental data taken from ChEMBL document CHEMBL3297731, “The design and discovery of water soluble 4-substituted-2,6-dimethylfuro[2,3-d]pyrimidines as multitargeted receptor tyrosine kinase inhibitors and microtubule targeting antitumor agents” (Bioorg Med Chem, 2014).
pIC50: −log10 of the molar value. The source made the active and inactive calls. The rule behind the calls is not given here.

How the values were obtained:
[1] = Growth inhibition of human MOLT4 cells by SRB assay; type: functional; settings: MOLT-4
Tubulin = Tubulin (Sus scrofa, UniProt P02554+P02550); experiment: Inhibition of pig brain tubulin polymerization by spectrophotometric analysis
HeLa [2] = experiment: Antiproliferative activity against human HeLa cells expressing beta3-tubulin; type: functional, cell-based
SK-OV-3 [3] = experiment: Antiproliferative activity against human SKOV3 cells expressing MDR1/M-6-6; type: functional, cell-based
[4] = target: Vascular endothelial growth factor receptor 2 (Homo sapiens, UniProt P35968); type: cell-based, U-251
Sequence of Vascular endothelial growth factor receptor 2 (P35968 whole entry): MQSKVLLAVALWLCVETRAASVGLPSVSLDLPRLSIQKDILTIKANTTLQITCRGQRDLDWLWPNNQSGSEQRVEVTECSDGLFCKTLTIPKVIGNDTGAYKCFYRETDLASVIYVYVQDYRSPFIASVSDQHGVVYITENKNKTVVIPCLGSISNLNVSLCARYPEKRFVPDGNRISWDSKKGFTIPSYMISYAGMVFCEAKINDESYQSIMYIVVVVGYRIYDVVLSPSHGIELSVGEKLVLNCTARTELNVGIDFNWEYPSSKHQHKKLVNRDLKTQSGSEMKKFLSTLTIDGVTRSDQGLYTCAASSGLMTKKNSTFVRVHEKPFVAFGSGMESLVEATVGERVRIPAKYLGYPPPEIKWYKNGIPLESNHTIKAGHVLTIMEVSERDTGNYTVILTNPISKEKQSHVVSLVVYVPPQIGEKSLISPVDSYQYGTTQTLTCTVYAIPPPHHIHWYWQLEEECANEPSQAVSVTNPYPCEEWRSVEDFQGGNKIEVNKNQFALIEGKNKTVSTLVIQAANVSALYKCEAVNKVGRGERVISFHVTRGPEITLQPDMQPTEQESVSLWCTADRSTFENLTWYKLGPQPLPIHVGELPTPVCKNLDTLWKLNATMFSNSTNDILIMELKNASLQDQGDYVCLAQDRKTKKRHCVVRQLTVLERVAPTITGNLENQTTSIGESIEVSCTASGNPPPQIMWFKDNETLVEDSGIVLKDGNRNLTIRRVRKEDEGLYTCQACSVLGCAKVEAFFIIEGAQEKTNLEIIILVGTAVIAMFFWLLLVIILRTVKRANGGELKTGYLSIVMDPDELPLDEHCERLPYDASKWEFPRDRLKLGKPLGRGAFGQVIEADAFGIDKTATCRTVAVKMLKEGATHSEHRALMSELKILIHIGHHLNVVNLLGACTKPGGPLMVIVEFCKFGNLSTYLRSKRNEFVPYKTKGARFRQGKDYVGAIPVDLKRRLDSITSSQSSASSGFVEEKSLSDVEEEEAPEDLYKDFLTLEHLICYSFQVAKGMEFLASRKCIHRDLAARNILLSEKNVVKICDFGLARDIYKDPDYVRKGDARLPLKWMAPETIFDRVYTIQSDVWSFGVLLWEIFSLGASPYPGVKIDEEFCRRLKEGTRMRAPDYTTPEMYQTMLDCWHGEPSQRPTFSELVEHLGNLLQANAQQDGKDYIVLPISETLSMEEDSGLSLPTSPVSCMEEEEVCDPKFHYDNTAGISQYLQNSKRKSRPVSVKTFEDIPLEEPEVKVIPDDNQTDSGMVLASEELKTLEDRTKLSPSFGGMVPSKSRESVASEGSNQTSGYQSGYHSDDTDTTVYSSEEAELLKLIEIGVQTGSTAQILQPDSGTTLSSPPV

[5] = target: Platelet-derived growth factor receptor beta (Homo sapiens, UniProt P09619); experiment: Inhibition of PDGFRbeta in human SH-SY5Y cells by phosphotyrosine ELISA assay; type: cell-based
Sequence of Platelet-derived growth factor receptor beta (P09619 whole entry): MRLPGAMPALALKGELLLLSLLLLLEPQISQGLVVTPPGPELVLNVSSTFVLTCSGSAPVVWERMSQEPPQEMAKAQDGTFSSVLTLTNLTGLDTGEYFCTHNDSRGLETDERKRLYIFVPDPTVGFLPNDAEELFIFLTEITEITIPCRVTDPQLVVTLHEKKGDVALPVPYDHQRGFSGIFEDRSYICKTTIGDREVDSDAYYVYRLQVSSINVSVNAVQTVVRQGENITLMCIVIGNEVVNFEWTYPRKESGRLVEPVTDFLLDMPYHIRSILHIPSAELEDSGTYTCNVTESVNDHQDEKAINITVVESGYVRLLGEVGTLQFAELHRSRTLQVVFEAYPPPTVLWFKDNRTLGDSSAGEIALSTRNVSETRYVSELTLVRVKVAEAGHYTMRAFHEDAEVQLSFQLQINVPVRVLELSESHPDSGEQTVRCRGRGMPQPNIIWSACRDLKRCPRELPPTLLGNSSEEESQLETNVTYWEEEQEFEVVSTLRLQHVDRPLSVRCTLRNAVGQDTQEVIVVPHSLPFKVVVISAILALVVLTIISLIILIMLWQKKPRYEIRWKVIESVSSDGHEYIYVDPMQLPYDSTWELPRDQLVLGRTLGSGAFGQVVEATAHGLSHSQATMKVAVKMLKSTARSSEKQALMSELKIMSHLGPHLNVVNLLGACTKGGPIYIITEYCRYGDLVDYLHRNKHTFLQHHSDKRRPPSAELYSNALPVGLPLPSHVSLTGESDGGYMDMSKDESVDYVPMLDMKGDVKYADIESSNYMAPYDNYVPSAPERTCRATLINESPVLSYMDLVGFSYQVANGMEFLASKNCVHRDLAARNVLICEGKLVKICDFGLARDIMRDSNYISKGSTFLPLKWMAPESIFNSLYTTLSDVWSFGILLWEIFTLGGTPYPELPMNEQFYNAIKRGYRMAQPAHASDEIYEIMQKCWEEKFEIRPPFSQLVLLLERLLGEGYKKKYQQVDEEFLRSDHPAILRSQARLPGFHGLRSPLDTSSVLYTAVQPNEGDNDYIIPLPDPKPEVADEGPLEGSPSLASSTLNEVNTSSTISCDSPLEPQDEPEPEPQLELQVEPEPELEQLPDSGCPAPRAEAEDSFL

SK-OV-3 [6] = experiment: Antiproliferative activity against human SKOV3 cells; type: functional, cell-based
[7] = target: Epidermal growth factor receptor (Homo sapiens, UniProt P00533); type: cell-based, A-431
Sequence of Epidermal growth factor receptor (P00533 whole entry): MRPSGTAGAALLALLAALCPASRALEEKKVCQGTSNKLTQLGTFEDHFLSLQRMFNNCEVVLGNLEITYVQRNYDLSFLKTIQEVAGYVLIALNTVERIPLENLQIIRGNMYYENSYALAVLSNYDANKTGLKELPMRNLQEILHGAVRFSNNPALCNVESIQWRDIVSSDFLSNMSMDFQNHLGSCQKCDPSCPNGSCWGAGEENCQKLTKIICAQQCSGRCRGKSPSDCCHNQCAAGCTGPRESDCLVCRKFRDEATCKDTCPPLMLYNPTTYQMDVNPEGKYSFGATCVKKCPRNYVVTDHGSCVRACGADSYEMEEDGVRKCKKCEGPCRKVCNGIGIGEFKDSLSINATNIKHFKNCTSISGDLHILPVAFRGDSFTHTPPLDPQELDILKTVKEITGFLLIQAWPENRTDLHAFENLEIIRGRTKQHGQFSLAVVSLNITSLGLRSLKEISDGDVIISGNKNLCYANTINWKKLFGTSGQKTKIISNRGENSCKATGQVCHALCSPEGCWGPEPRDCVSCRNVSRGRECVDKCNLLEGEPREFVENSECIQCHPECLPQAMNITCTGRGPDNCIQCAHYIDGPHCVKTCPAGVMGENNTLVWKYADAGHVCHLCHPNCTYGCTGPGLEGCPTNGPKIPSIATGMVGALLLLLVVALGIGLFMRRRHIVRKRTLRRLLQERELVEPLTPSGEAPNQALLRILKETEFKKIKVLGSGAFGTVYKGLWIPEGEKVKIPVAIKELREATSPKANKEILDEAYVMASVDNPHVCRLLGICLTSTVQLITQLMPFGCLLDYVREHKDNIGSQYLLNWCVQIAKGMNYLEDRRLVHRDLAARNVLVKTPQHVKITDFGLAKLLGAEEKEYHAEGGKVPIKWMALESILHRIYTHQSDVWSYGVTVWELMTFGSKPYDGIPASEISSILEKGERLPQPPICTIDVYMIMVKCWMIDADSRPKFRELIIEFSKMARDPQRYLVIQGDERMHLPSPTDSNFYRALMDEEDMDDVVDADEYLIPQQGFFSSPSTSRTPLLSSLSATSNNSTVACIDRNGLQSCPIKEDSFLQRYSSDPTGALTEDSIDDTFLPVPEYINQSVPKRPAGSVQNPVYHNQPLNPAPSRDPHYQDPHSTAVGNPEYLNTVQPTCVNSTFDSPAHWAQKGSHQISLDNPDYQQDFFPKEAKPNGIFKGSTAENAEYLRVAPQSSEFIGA

Chorioallantoic membrane = experiment: Antiangiogenic activity in fertile leghorn chicken egg Chorioallantoic membrane assessed as inhibition of human VEGF-165/bFGF-induced angiogenesis after 48 hrs by CAM assay; type: functional, tissue-based; settings: Gallus gallus
MDA-MB-435 [8] = experiment: Antiproliferative activity against human MDA-MB-435 cells; type: functional, cell-based
HeLa [9] = experiment: Antiproliferative activity against human HeLa cells; type: functional, cell-based
A-431 = experiment: Cytotoxicity against human A431 cells by SRB assay; type: functional, cell-based
4T1 [10] = experiment: Cytotoxicity against mouse triple negative 4T1 cells; type: functional, cell-based
MCF7 [11] = experiment: Cytotoxicity against human taxoid-resistant MCF7 cells; type: functional, cell-based
MDA-MB-231 = experiment: Cytotoxicity against human triple negative MDA-MB-231 cells; type: functional, cell-based
MDA-MB-468 = experiment: Cytotoxicity against human triple negative MDA-MB-468 cells; type: functional, cell-based
MDA-MB-435 [12] = experiment: Cytotoxicity against human MDA-MB-435 cells; type: functional, cell-based
HUVEC = experiment: Cytotoxicity against HUVEC; type: cell-based; settings: Homo sapiens
MCF7 [13] = experiment: Cytotoxicity against human ER-positive MCF7 cells; type: functional, cell-based
Mus musculus [14] = experiment: Toxicity in luciferase/GFP-tagged mouse 4T1 cells allografted in BALBc/J mouse assessed as body weight loss at 50 mg/kg twice weekly starting at day 7 and continuing to day 32; type: organism-based; parameters: dose 50 mg/kg; settings: in vivo
Summary of the method: (§1)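 750 4T1-Luc2/GFP cells (>98% GFP+) in PBS/1 mM EDTA implanted into fat pad #4 of 8 wk female BALB/c mice. MTD doses given twice weekly (docetaxel weekly), day 7 to day 32; DMSO/solutol-15/D5W vehicle. Calipers, ellipsoid volume; weights before each dose; 7-10 mice per group; lungs imaged fresh by fluorescence at day 33.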

Mus musculus [15] = experiment: Toxicity in human MDA-MB-435 cells […] assessed as increase in body weight at 50 mg/kg; type: organism-based; parameters: dose 50 mg/kg; settings: in vivo
in vivo = settings: BALBc/J, mouse
4T1 [16] = experiment: Antitumor activity against luciferase/GFP-tagged mouse 4T1 cells allografted in BALBc/J mouse assessed as reduction in tumor size at 50 mg/kg twice weekly starting at day 7 and continuing to day 32; type: functional, organism-based; parameters: dose 50 mg/kg; summary of the method: as §1
MDA-MB-435 [17] = experiment: Antitumor activity against human MDA-MB-435 cells […] assessed as decrease in tumor growth at 50 mg/kg relative to untreated control; type: functional, organism-based; parameters: dose 50 mg/kg
[18] = test system: MDA-MB-435 (Homo sapiens); experiment: Induction of apoptosis in human MDA-MB-435 cells assessed as PARP cleavage at 75 nM after 18 to 36 hrs by Western blot analysis
Tubulin (Sus scrofa) = Tubulin (Sus scrofa) (UniProt P02554+P02550); settings: 5 uM
Sequence of Tubulin (Sus scrofa) (P02550 whole entry, looked up): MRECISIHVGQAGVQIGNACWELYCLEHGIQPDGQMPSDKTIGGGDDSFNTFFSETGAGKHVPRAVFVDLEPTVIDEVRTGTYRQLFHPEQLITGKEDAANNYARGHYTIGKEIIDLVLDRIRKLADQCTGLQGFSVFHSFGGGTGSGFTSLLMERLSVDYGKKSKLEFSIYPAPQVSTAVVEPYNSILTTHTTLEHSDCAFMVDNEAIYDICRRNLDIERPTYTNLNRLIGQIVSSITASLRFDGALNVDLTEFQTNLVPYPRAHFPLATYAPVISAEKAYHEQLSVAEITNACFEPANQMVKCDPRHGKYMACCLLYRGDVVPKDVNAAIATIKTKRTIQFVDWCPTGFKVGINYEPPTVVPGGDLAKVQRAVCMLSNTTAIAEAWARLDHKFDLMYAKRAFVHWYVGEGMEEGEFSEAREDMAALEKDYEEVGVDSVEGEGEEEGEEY
Sequence of Tubulin (Sus scrofa) (P02554 whole entry, looked up): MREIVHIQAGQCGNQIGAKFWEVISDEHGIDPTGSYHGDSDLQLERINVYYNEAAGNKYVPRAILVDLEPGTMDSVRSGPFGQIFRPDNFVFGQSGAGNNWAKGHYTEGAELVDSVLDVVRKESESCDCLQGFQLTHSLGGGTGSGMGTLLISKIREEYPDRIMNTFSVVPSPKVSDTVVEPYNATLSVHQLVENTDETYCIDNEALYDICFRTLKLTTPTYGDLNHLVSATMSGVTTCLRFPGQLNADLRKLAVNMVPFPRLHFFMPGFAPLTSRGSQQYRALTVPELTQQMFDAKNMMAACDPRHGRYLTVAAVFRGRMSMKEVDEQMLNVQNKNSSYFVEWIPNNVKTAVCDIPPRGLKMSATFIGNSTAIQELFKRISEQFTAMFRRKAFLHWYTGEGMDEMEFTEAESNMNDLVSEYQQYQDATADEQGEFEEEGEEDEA

HeLa [19] = experiment: Cell cycle arrest in human HeLa cells assessed as effect on accumulation at G1 phase at 40 to 50 nM after 18 hrs by flow cytometric analysis; type: functional, cell-based
Summary of the method: (§2)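 HeLa cells allowed to adhere 24 h, then drug-treated (18 h per legend; harvest stated 24 h in methods). Stained with Krishan's reagent; DNA content measured by flow cytometry.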

HeLa [20] = experiment: Cell cycle arrest in human HeLa cells assessed as accumulation at G2/M phase at 40 to 50 nM after 18 hrs by flow cytometric analysis; type: functional, cell-based; summary of the method: as §2
4T1 [21] = experiment: Antitumor activity against luciferase/GFP-tagged mouse 4T1 cells allografted in BALBc/J mouse assessed as reduction in number of lung metastases at 50 mg/kg twice weekly starting at day 7 and continuing to day 32; type: functional, organism-based; parameters: dose 50 mg/kg; summary of the method: as §1
4T1 [22] = experiment: Antitumor activity against luciferase/GFP-tagged mouse 4T1 cells allografted in BALBc/J mouse assessed as reduction in primary tumor growth at 50 mg/kg twice weekly starting at day 7 and continuing to day 32; type: functional, organism-based; parameters: dose 50 mg/kg; summary of the method: as §1
MDA-MB-435 [23] = experiment: Antitumor activity against human MDA-MB-435 cells […] assessed as decrease in tumor vascular density at 50 mg/kg by CD31/PECAM-1 immunohistochemical staining; type: functional, organism-based; parameters: dose 50 mg/kg
HeLa [24] = experiment: Cell cycle arrest in human HeLa cells assessed as accumulation at G2/M phase after 18 hrs by flow cytometric analysis; type: functional, cell-based; summary of the method: as §2
[25] = test system: MDA-MB-435 (Homo sapiens); experiment: Induction of apoptosis in human MDA-MB-435 cells assessed as PARP cleavage at 75 nM after 18 hrs by Western blot analysis
4T1 [26] = experiment: Antitumor activity against luciferase/GFP-tagged mouse 4T1 cells allografted in BALBc/J mouse assessed as reduction in primary tumor growth at 35 mg/kg twice weekly starting at day 7 and continuing to day 32; type: functional, organism-based; parameters: dose 35 mg/kg; summary of the method: as §1

COc1ccc(N(C)c2nc(C)nc3oc(C)cc23)cc1 [listing 1 of 2 here]
GI50 [1]: 67.9 nM
IC50 (Tubulin): 1900 nM

CCN(c1ccc(OC)cc1)c1nc(C)nc2oc(C)cc12
pIC50 (HeLa [2]): 6.69
pIC50 (SK-OV-3 [3]): 6.57
pIC50 [4]: 7.97
pIC50 [5]: 7.57
pIC50 (SK-OV-3 [6]): 6.64
pIC50 [7]: 7.15
pIC50 (Chorioallantoic membrane): 4.72
pIC50 (MDA-MB-435 [8]): 6.86
pIC50 (HeLa [9]): 6.78

CCCCN(c1ccc(OC)cc1)c1nc(C)nc2oc(C)cc12
pIC50 (HeLa [2]): < 5.00
pIC50 (SK-OV-3 [3]): < 5.00
pIC50 [4]: 7.46
pIC50 [5]: 7.25
pIC50 (SK-OV-3 [6]): < 5.00
pIC50 [7]: 6.47
pIC50 (Chorioallantoic membrane): 4.49
pIC50 (MDA-MB-435 [8]): < 5.00
pIC50 (HeLa [9]): < 5.00

COc1cccc2c1C(=O)c1c(O)c3c(c(O)c1C2=O)C[C@@](O)(C(=O)CO)C[C@@H]3O[C@H]1C[C@H](N)[C@H](O)[C@H](C)O1 [DOXORUBICIN]
pIC50 (A-431): 8.87

Cc1nc(Nc2cccc3[nH]ccc23)c2cc(C)oc2n1
pIC50 [4]: 6.99
pIC50 [5]: 7.55
pIC50 [7]: 7.04
pIC50 (Chorioallantoic membrane): 4.65

Cc1nc(Nc2ccc(Cl)cc2)c2cc(C)oc2n1
pIC50 [4]: 7.15
pIC50 [7]: 6.99

C#Cc1cccc(Nc2nc(C)nc3oc(C)cc23)c1
pIC50 [4]: 7.12
pIC50 [5]: 7.79
pIC50 [7]: 7.52
pIC50 (Chorioallantoic membrane): 4.74

CCN(CC)CCNC(=O)c1c(C)[nH]c(/C=C2\C(=O)Nc3ccc(F)cc32)c1C [SUNITINIB]
pIC50 (4T1 [10]): 7.80
pIC50 (MCF7 [11]): 7.53
pIC50 (MDA-MB-231): 7.65
pIC50 (MDA-MB-468): 8.21
pIC50 (MDA-MB-435 [12]): 8.01
pIC50 (HUVEC): 7.93
pIC50 (MCF7 [13]): 7.57

Cc1nc(Nc2ccccc2)c2cc(C)oc2n1
pIC50 [7]: 6.95

Cc1nc(Nc2ccc(C(F)(F)F)cc2)c2cc(C)oc2n1
pIC50 [4]: 7.18
pIC50 [5]: 7.18
pIC50 [7]: 6.91

Cc1nc(Nc2ccc(F)c(Cl)c2)c2cc(C)oc2n1
pIC50 [4]: 7.24
pIC50 [7]: 7.52

CCCN(c1ccc(OC)cc1)c1nc(C)nc2oc(C)cc12
pIC50 (HeLa [2]): 5.82
pIC50 (SK-OV-3 [3]): 5.47
pIC50 [4]: 8.07
pIC50 [5]: 7.52
pIC50 (SK-OV-3 [6]): 5.80
pIC50 (Chorioallantoic membrane): 4.78
pIC50 (MDA-MB-435 [8]): 5.85
pIC50 (HeLa [9]): 5.91

COc1ccc(Nc2nc(C)nc3oc(C)cc23)cc1
pIC50 [4]: 7.37
pIC50 [5]: 7.20
pIC50 [7]: 7.37

Cc1nc(Nc2cccc3ccccc23)c2cc(C)oc2n1
pIC50 [4]: 7.49
pIC50 [7]: 6.84

COc1ccc(N(C)c2nc(C)nc3oc(C)cc23)cc1.Cl
pIC50 (HeLa [2]): 7.35
Activity (Mus musculus [14]): Non-toxic
pIC50 (4T1 [10]): 7.01
pIC50 (MCF7 [11]): 6.89
pIC50 (MDA-MB-231): 6.83
pIC50 (MDA-MB-468): 8.15
Activity (Mus musculus [15]): Non-toxic
MTD (in vivo): 50 mg/kg
pIC50 (HUVEC): 6.76
pIC50 (MDA-MB-435 [8]): 7.33
pIC50 (MCF7 [13]): 6.86
pIC50 (HeLa [9]): 7.39

CC(=O)O[C@H]1C(=O)[C@@]2(C)[C@H]([C@H](OC(=O)c3ccccc3)[C@]3(O)C[C@H](OC(=O)[C@H](O)[C@@H](NC(=O)c4ccccc4)c4ccccc4)C(C)=C1C3(C)C)[C@]1(OC(C)=O)CO[C@@H]1C[C@@H]2O [PACLITAXEL]
pIC50 (MDA-MB-435 [8]): 8.71

COc1ccc(N(c2nc(C)nc3oc(C)cc23)C(C)C)cc1
pIC50 (HeLa [2]): 5.39
pIC50 (SK-OV-3 [3]): 5.13
pIC50 [4]: 7.81
pIC50 [5]: 7.64
pIC50 (SK-OV-3 [6]): 5.42
pIC50 [7]: 7.07
pIC50 (Chorioallantoic membrane): 4.72
pIC50 (MDA-MB-435 [8]): 5.52
pIC50 (HeLa [9]): 5.54

COc1ccc(N(C)c2nc(C)nc3oc(C)cc23)cc1 [listing 2 of 2 here]
inhibition (4T1 [16]): Active
inhibition (MDA-MB-435 [17]): Active
Activity [18]: Active
inhibition (Tubulin (Sus scrofa)): 86%
Activity (HeLa [19]): inactive
Activity (HeLa [20]): Active
inhibition (4T1 [21]): Active
inhibition (4T1 [22]): Active
Activity (MDA-MB-435 [23]): Active
inhibition (HeLa [24]): Dose-dependent effect
Activity [25]: Active

CS(=O)(=O)CCNCc1ccc(-c2ccc3ncnc(Nc4ccc(OCc5cccc(F)c5)c(Cl)c4)c3c2)o1 [LAPATINIB]
pIC50 (4T1 [10]): 7.98
pIC50 (MDA-MB-231): 7.70
pIC50 (MDA-MB-468): 7.08
pIC50 (MDA-MB-435 [12]): 7.53
pIC50 (MCF7 [13]): 7.19

CC(=O)O[C@@]12CO[C@@H]1C[C@H](O)[C@@]1(C)C(=O)[C@H](O)C3=C(C)[C@@H](OC(=O)[C@H](O)[C@@H](NC(=O)OC(C)(C)C)c4ccccc4)C[C@@](O)([C@@H](OC(=O)c4ccccc4)[C@H]21)C3(C)C.O.O.O [DOCETAXEL]
pIC50 (4T1 [10]): 7.20
pIC50 (MCF7 [11]): < 6.00
pIC50 (MDA-MB-231): 7.80
pIC50 (MDA-MB-468): 7.16
pIC50 (MDA-MB-435 [12]): 8.57
MTD (in vivo): 35 mg/kg
pIC50 (HUVEC): 7.25
inhibition (4T1 [26]): Active
pIC50 (MCF7 [13]): 7.23
